# Bioassay records: PubChem BioAssay, Broad Institute
# T cruzi growth-1 = inhibitors of T. cruzi proliferation | T. cruzi beta-gal in NIH3T3, GalScreen luminescence, 90 h | inhibition, % at 8.34 µM | 5.9% of 77,000 active;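 active = mean inhibition above about 93%, with at least 55% of replicates each passing it, limit read from the data, passing the limit was not always enough; inconclusive = only one of those two conditions holds; inactive = neither condition holds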
# IDH1 R132H inh = IDH1 R132H (human) inhibition. IDH1 R132H reductase, diaphorase/resazurin fluorescence, 60 min. inhibition, % at 10 µM. 0.18% of 70,000 active. AID 624101; in the data active = inhibition above about 34%; inconclusive = no clear call, values can overlap the other calls; inactive = below about 11%;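 note: 0% = DMSO and 100% = no enzyme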
# Target sequence (O75874 whole entry R132H): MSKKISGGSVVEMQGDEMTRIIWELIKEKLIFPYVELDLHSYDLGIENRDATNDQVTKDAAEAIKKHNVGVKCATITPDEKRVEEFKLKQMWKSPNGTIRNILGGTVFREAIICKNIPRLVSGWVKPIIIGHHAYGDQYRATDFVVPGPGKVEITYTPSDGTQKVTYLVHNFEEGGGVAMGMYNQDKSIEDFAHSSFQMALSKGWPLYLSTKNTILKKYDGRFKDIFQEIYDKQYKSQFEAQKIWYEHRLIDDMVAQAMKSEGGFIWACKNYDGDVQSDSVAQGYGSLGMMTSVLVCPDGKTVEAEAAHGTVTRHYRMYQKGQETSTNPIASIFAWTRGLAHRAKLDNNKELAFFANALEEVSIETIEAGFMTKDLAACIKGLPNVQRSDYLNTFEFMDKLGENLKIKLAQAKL
# Pf Dd2 inh = inhibitors of Plasmodium falciparum Dd2 growth; activity change, % at 10 µM; P. falciparum Dd2 growth, SYBR Green, 72 h; hits give low values; 2.3% of 94,000 active; in the data active = activity change below about -80%; inconclusive = no clear call, values can overlap the other calls
# KDM4C inh = blocks human GASC-1 (KDM4C) demethylase activity; inhibition, % at 12.5 µM; Q9H3R0; 0.15% of 96,000 active; GST-KDM4C 2-372, H3K9me3 peptide, LANCE TR-FRET; AID 720574;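 active = mean replicate inhibition above about 25%, with at least 55% of replicates also reaching it, limit read from the data, passing the limit was not always enough; inconclusive = only one of those two conditions met; inactive = neither condition met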
#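 reagent = H3K9me3 peptide substrate, Fe(II), 2-oxoglutarate | system = GST-tagged GASC-1 (JMJD2C) catalytic fragment, aa 2-372 | amount = enzyme final amount 10 nM | read-out = Fall in 671/618 emission ratio as inhibition | medium = HEPES buffer, pH 7.5, plus ascorbate | schedule = 30 min reaction, 60 min detection, RT | measured by = LANCE TR-FRET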
# T cruzi growth-2 = blocks T. cruzi growth in NIH3T3 host cells; AID 651739; T. cruzi beta-gal in NIH3T3, GalScreen luminescence, 90 h; shares compounds with T cruzi growth-1; 72% of 5,600 active; inhibition, % at 8.35 µM;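 active = mean replicate inhibition above about 95% and at least 55% of replicates individually reaching it, limit read from the data; inconclusive = only one of the two criteria is met; inactive = neither criterion is met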
# T cruzi growth-3 = Trypanosoma cruzi proliferation inhibition | 21% of 5,600 active | inhibition, % at 2.09 µM | AID 651740 | T. cruzi beta-gal in NIH3T3, GalScreen luminescence, 90 h | shares compounds with T cruzi growth-1;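 active = mean inhibition above about 95%, with at least 55% of replicates also reaching it, limit read from the data; inconclusive = meets just one of the two conditions; inactive = meets neither condition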;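 note: plate controls were neutral control median for no effect and positive control median for full effect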
# NIH3T3 tox = kills mouse NIH/3T3 fibroblasts | shares compounds with T cruzi growth-1 | NIH/3T3 viability, CellTiter-Glo ATP luminescence, 90 h | cytotoxicity (signal decrease), % at 8.35 µM | 14% of 5,600 active;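 active = mean signal decrease across replicates above about 35% based on untreated-well scatter, with enough replicates individually passing, limit read from the data; inconclusive = no rule stated though some were filed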;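 note: 0% = median of neutral control wells and 100% = median of positive control wells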
# NIH3T3 tox 2 = kills mouse NIH/3T3 fibroblasts; shares compounds with T cruzi growth-1; NIH/3T3 viability, CellTiter-Glo ATP luminescence, 90 h; inhibition, % at 24.9 µM; 56% of 5,600 active;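 active = mean loss of cell viability signal at or above a set limit, and enough replicates individually reaching it; inconclusive = meets only the mean limit or only the replicate share; inactive = meets neither condition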;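 note: 0% = median of neutral control wells and 100% = median of positive control wells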
# * = called active by the depositor; ? = inconclusive; · = not tested or not shown. In the library only some 5.9% were active in any assay of this set; here they are far more common.
SMILES,T cruzi growth-1,IDH1 R132H inh,Pf Dd2 inh,KDM4C inh,T cruzi growth-2,T cruzi growth-3,NIH3T3 tox,NIH3T3 tox 2
COc1ccc(-n2c(SCCCN3C(=O)c4cccc5cccc(c45)C3=O)nnc2-c2cccnc2)cc1,·,-2,·,·,·,·,·,·
COc1ccc(CCNC(=O)Nc2ccc(C(C)=O)cc2)cc1OC,·,0,·,·,·,·,·,·
C[C@H]1CN([C@@H](C)CO)C(=O)c2ccccc2-c2ccccc2CO[C@@H]1CN(C)Cc1ccncc1,?,5,-3,0,73,7,13,11
C[C@H](CO)N1C[C@H](C)[C@H](CN(C)C(=O)c2ccccc2)OCCCC[C@H](C)Oc2ccc(NS(=O)(=O)c3ccc(Cl)cc3)cc2C1=O,101*,·,32,1,91,34,-8,6
COc1cccc(C(=O)Nc2ccc3c(c2)C(=O)N(C)C[C@@H](OC)[C@H](C)CN(CCc2ccccc2)[C@@H](C)CO3)c1,92*,-1,-49,-1,108*,83,28,8
C[C@H](CO)N1C[C@H](C)[C@@H](CN(C)Cc2ccc(C(F)(F)F)cc2)OCCCC[C@H](C)Oc2ccc(NC(=O)Nc3cccc4ccccc34)cc2C1=O,?,-2,14,-3,99*,107*,23,4
Cc1ccc(S(=O)(=O)N(C)CC(=O)Nc2ccccc2Sc2ccccc2)cc1,·,0,·,·,·,·,·,·
N#Cc1ccc(-c2ccc([C@H]3[C@H]4CN(S(=O)(=O)c5ccccc5)CCCCN4[C@H]3CO)cc2)cc1,114*,·,-7,-2,107*,76,22,24
CC(C)C#Cc1ccc2c(c1)O[C@H](CN(C)Cc1ccccc1)[C@@H](C)CN([C@H](C)CO)S2(=O)=O,3,0,-42,-1,·,·,·,·
C[C@@H]1CN([C@@H](C)CO)S(=O)(=O)c2ccc(-c3ccccc3)cc2O[C@H]1CN(C)Cc1cccc(F)c1,122*,-1,-65,-1,99*,?,40*,103*
O=C(NC1CCCC1)N1CCCCN2[C@H](C1)[C@H](c1ccc(-c3cncnc3)cc1)[C@@H]2CO,?,·,9,0,107*,-13,-22,-4
Cc1ccccc1S(=O)(=O)N1CCCCN2[C@@H](CO)[C@H](c3ccc(-c4cccnc4)cc3)[C@@H]2C1,102*,·,-25,?,102*,71,30,38*
COc1ccc(NC(=O)C(=O)NCC(=O)Nc2ccc(C)cc2)cc1,·,3,·,·,·,·,·,·
COc1ccc(S(=O)(=O)N(C)C[C@@H]2OCCCC[C@@H](C)Oc3ccc(NC(=O)Nc4ccccc4)cc3C(=O)N([C@H](C)CO)C[C@H]2C)cc1,104*,-1,-79,-4,104*,62,-17,17
COc1ccccc1N1C(=O)C2C(c3ccc(F)cc3)NC(Cc3ccccc3)(C(=O)O)C2C1=O (stereo not given),·,0,·,·,·,·,·,·
C[C@H](CO)N1C[C@H](C)[C@H](CN(C)Cc2ccccc2)Oc2cc(C#Cc3ccccn3)ccc2S1(=O)=O,107*,0,-78,-6,109*,90,4,-7
COc1cccc(C#Cc2ccc3c(c2)O[C@@H](CN(C)C(C)=O)[C@@H](C)CN([C@@H](C)CO)S3(=O)=O)c1,33,-4,-71,-2,·,·,·,·
CCc1cnc(N2[C@H](C#N)[C@@H](c3ccc(C#CC(C)C)cc3)[C@@H]2CO)s1,98*,·,-47,-4,104*,110*,-3,43*
CN(C)CC(=O)N1[C@H](C#N)[C@H](c2ccc(C#CC3CCCC3)cc2)[C@H]1CO,99*,·,-30,3,96*,66,-9,106*
Cc1ccccc1-c1ccc2c(c1)O[C@H](CN(C)C(=O)Nc1ccccc1)[C@@H](C)CN([C@@H](C)CO)S2(=O)=O,92*,0,-41,-3,102*,56,?,64*
C[C@@H]1CCCCO[C@@H](CN(C)C(=O)Nc2cccc3ccccc23)[C@@H](C)CN([C@H](C)CO)C(=O)c2cc(NC(=O)C3CCCCC3)ccc2O1,-15,-3,-75,3,·,·,·,·
CCOC(=O)c1cccc(NC(=O)CSc2nc3ccccc3[nH]2)c1,·,0,·,·,·,·,·,·
CCC(=O)N1CCCCN2[C@H](CO)[C@H](c3ccc(C#Cc4ccccc4)cc3)[C@H]2C1,108*,·,-27,-1,86,44,40*,106*
C[C@@H]1CN([C@@H](C)CO)S(=O)(=O)c2ccc(-c3ccccc3)cc2O[C@@H]1CN(C)S(=O)(=O)c1ccccc1F,119*,-1,-37,-2,102*,103*,15,46*
COc1ccc(NC(=O)Nc2ccc3c(c2)C(=O)N([C@@H](C)CO)C[C@H](C)[C@@H](CN(C)C(=O)Nc2ccc(F)cc2)OCCCC[C@H](C)O3)cc1,109*,·,-49,-2,100*,62,5,-3
SMILES,T cruzi growth-1,IDH1 R132H inh,Pf Dd2 inh,KDM4C inh,T cruzi growth-2,T cruzi growth-3,NIH3T3 tox,NIH3T3 tox 2
COc1cccc(-n2nnnc2SCC(=O)Nc2c(C)cc(C)cc2C)c1,·,0,·,·,·,·,·,·
CCCC#Cc1ccc2c(c1)O[C@H](CN(C)Cc1ccccc1)[C@@H](C)CN([C@@H](C)CO)S2(=O)=O,·,1,-22,-1,·,·,·,·
C[C@@H]1CN([C@H](C)CO)C(=O)c2cccc(NC(=O)c3ccncc3)c2O[C@@H]1CN(C)Cc1ccc(C(=O)Nc2ccccc2N)cc1,90*,0,-47,0,103*,77,4,33*
COCC#Cc1ccc([C@H]2[C@@H](CO)N3CCCCN(S(=O)(=O)c4ccccc4F)C[C@@H]23)cc1,107*,·,-24,0,106*,73,7,20
C[C@@H]1CCCCO[C@@H](CN(C)S(=O)(=O)c2ccc(F)cc2)[C@H](C)CN([C@H](C)CO)C(=O)c2cc(NC(=O)C3CCCCC3)ccc2O1,101*,·,-72,0,107*,65,13,-8
C[C@H](CO)N1C[C@H](C)[C@H](CN(C)Cc2ccc(C(=O)Nc3ccccc3N)cc2)Oc2ccc(NC(=O)Nc3ccccc3)cc2C1=O,42,·,-70,0,·,·,·,·
CCCn1nnc(NC(=O)COc2ccc(Cl)c(C)c2)n1,·,0,·,·,·,·,·,·
C[C@@H]1CN([C@@H](C)CO)S(=O)(=O)c2ccc(C#CC3CC3)cc2O[C@H]1CN(C)CC1CCOCC1,109*,0,-36,0,90,77,65*,89*
